In ChEMBL document CHEMBL1156775 (J Med Chem, 2010) one finds Ki and Ratio Ki data, which are given here for three molecules.

Assay [1] has as its target Mu-type opioid receptor (Homo sapiens, UniProt P35372). Put plainly: Displacement of [3H]DAMGO from human mu opioid receptor expressed in CHO cells. The format is cell-based.
Assay [2] has as its target Delta-type opioid receptor (Homo sapiens, UniProt P41143). Put plainly: Displacement of [3H]naltrindole from human delta opioid receptor expressed in CHO cells. The format is cell-based. The method, boiled down:
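CHO cells stably expressing a single human opioid receptor were grown in DMEM with 10% FBS and penicillin/streptomycin at 37 °C in 5% CO2. Their membranes were incubated with radioligand and 12 concentrations of test compound at 25 °C in 50 mM Tris-HCl, pH 7.5.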
In general terms: Loss of bound radioactivity is the signal in a displacement assay; it reports binding, not function.

The species entered for assay [3] is Homo sapiens. Briefly: Selectivity ratio of Ki for human kappa opioid receptor to Ki for human mu opioid receptor.
Assay [4] deals with Kappa-type opioid receptor (Homo sapiens, UniProt P41145). Briefly: Displacement of [3H]U69593 from human kappa opioid receptor expressed in CHO cells. It is filed as cell-based.
Chain of Kappa-type opioid receptor (P41145 whole entry): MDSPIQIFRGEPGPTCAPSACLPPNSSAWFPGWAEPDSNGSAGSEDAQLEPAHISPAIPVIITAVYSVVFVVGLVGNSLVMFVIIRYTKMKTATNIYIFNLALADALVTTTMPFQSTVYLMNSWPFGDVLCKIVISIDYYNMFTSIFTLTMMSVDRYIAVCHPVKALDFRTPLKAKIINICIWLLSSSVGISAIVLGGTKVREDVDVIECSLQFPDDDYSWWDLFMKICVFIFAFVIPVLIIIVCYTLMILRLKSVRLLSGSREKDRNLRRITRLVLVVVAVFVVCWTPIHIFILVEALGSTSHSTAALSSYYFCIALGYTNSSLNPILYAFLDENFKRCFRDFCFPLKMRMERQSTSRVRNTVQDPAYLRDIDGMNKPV
The species named for assay [5] is Homo sapiens. Put plainly: Selectivity ratio of Ki for human delta opioid receptor to Ki for human mu opioid receptor.

Chain of Delta-type opioid receptor (P41143 whole entry): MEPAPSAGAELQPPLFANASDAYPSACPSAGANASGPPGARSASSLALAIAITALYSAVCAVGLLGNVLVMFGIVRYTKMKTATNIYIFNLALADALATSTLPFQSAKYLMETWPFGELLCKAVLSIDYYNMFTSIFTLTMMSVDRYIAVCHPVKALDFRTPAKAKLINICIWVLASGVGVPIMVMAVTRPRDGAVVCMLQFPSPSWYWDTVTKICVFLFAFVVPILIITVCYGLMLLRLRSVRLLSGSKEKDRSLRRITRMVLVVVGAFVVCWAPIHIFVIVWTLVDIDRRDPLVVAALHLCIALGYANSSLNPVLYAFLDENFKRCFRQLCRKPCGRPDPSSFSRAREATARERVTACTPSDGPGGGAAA
Chain of Mu-type opioid receptor (P35372 whole entry): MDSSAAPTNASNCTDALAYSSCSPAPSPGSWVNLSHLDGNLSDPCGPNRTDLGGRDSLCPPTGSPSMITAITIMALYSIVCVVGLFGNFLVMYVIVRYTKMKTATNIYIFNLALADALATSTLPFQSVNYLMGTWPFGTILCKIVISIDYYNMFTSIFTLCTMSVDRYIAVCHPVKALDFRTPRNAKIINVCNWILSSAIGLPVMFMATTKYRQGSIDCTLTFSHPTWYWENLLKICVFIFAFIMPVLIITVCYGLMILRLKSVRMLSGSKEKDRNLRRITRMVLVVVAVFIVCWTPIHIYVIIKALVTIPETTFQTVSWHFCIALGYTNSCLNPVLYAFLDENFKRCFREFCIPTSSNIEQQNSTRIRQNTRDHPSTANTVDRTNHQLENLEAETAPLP

Usually Ki stands for a dissociation constant, usually derived from enzyme kinetics or from competition with a known ligand. Read a high Ki as lower affinity. As to `CCN(CCCCN(CC)Cc1cc2c(cc1O)[C@@]13CCCC[C@H]1[C@@H](C2)N(CC1CCC1)CC3)Cc1cc2c(cc1O)[C@@]13CCCC[C@H]1[C@@H](C2)N(CC1CCC1)CC3`, the values for the Ki in assay [1], in assay [2] and in assay [4] were 160 nM, 1100 nM and 44 nM, respectively. Moreover, the Ratio Ki was 0.3 in assay [3] and 7 in assay [5].

In the case of `CN1CC[C@]23CCCC[C@H]2[C@H]1Cc1ccc(NC(=O)Nc2ccccc2)cc13`, the Ki worked out at 11 nM in assay [1], 320 nM in assay [2] and 340 nM in assay [4]. In addition, the Ratio Ki in assay [3] came to 31; in assay [5], 29.

In the case of `O=C(Nc1ccc(I)cc1)Nc1ccc2c(c1)[C@@]13CCCC[C@H]1[C@@H](C2)N(CC1CC1)CC3`, the values for the Ki in assay [1], in assay [2] and in assay [4] were 23 nM, 94 nM and 12 nM, respectively. The Ratio Ki in assay [3] was 0.5; in assay [5], 4.
